Test results reported in ChEMBL document CHEMBL1123775, “C3-methylated 5-hydroxy-2-(dipropylamino)tetralins: conformational and steric parameters of importance for central dopamine receptor activation” (1987).
Active and inactive are the calls of the source. No cut-off for these calls is given here.

What was measured:
Rattus norvegicus [1] = assay: Effect of in vivo DOPA accumulation in nonpretreated rats at limbic region, at 5 mg/kg dosage administered subcutaneously; I = Inactive; assay type: functional, organism-based; set-up: dose 5 mg/kg; settings: Limbic system
How it was run: (§1)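 Nonpretreated rats given test drug sc 65 min and NSD 1015 (100 mg/kg ip) 30 min before death; saline controls. Limbic and striatal DOPA by HPLC with electrochemical detection.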

Rattus norvegicus [2] = assay: Effect on in vivo DOPA accumulation in nonpretreated rats at striatum region at 5 mg/kg dosage administered subcutaneously; I = Inactive; assay type: functional, organism-based; set-up: dose 5 mg/kg; how it was run: as §1
Rattus norvegicus [3] = assay: Effect of in vivo DOPA accumulation in reserpine-pretreated rats at limbic region, at 5 mg/kg dosage administered subcutaneously; assay type: functional, Limbic system; settings: route subcutaneous
Rattus norvegicus [4] = assay: Effect of in vivo DOPA accumulation in reserpine-pretreated rats at striatum region, at 5 mg/kg dosage administered subcutaneously; assay type: functional; settings: sc, route subcutaneous
Rattus norvegicus [5] = assay: In vivo locomotor activity (accumulated counts/30 min) in reserpine-pretreated rats, after subcutaneous administration of 52 uM/Kg; assay type: functional
How it was run: (§2)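 Rats pretreated with reserpine 5 mg/kg sc 18 h earlier, then test drug sc immediately before session; photocell motility counts accumulated over 30 min, with gross behaviour observed through mirror. Mean ± SEM, n = 3-4; Student's t test vs saline controls; haloperidol pretreatment 0.5 mg/kg ip 30 min before used to test antagonism.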

Rattus norvegicus [6] = assay: Evaluated for in vivo locomotor activity in nonpretreated rats, measured as accumulated counts/30 min at a dose of 52 umol/kg administered sc; assay type: functional
How it was run: (§3)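 Nonpretreated rats injected sc with test drug 5 min before session; motility by photocell recording, counts accumulated over 30 min. Expressed as percent of saline controls, means ± SEM, n = 3-5; Student's t test vs saline controls.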

Rattus norvegicus [7] = assay: In vivo locomotor activity (accumulated counts/30 min) in nonpretreated rats after subcutaneous administration of 0.32 uM/Kg; assay type: functional; how it was run: as §3
Rattus norvegicus [8] = assay: In vivo locomotor activity (accumulated counts/30 min) in nonpretreated rats after subcutaneous administration of 3.2 uM/Kg; assay type: functional; how it was run: as §3
Rattus norvegicus [9] = assay: In vivo locomotor activity (accumulated counts/30 min) in reserpine-pretreated rats, after subcutaneous administration of 3.2 uM/Kg; assay type: functional; how it was run: as §2
Rattus norvegicus [10] = assay: Effect of in vivo DOPA accumulation in reserpine-pretreated rats at striatum region, at 5 mg/kg dosage administered sc; assay type: functional; settings: route subcutaneous
Rattus norvegicus [11] = assay: Effect of in vivo DOPA accumulation in reserpine-pretreated rats at striatum region, at 5 mg/kg dosage administered sc; I = Inactive; assay type: functional, organism-based; set-up: dose 5 mg/kg
Rattus norvegicus [12] = assay: Effect on in vivo DOPA accumulation in nonpretreated rats at striatum region, at 5 mg/kg dosage administered subcutaneously; I = Inactive; assay type: functional, organism-based; set-up: dose 5 mg/kg; how it was run: as §1
Rattus norvegicus [13] = assay: In vivo locomotor activity (accumulated counts/30 min) in reserpine-pretreated rats, after subcutaneous administration of 0.32 uM/Kg; assay type: functional; how it was run: as §2
Rattus norvegicus [14] = assay: Effect of in vivo DOPA accumulation in reserpine-pretreated rats at limbic region, at 5 mg/kg dosage administered subcutaneously; I = Inactive; assay type: functional, organism-based; set-up: dose 5 mg/kg; settings: Limbic system
Rattus norvegicus [15] = assay: Effect on in vivo DOPA accumulation in nonpretreated rats at Limbic region, at 5 mg/kg dosage administered subcutaneously; I = Inactive; assay type: functional, organism-based; set-up: dose 5 mg/kg; settings: Limbic system; how it was run: as §1
Rattus norvegicus [16] = assay: In vivo locomotor activity (accumulated counts/30 min) in reserpine-pretreated rats, after subcutaneous administration of 10 uM/Kg; assay type: functional; how it was run: as §2
Rattus norvegicus [17] = assay: In vivo locomotor activity (accumulated counts/30 min) in reserpine-pretreated rats, after subcutaneous administration of 0.31 umol/kg; assay type: functional; how it was run: as §2
Rattus norvegicus [18] = assay: In vivo locomotor activity (accumulated counts/30 min) in reserpine-pretreated rats, after subcutaneous administration of 39 uM/Kg; assay type: functional; how it was run: as §2
[19] = Rattus norvegicus, Limbic system, sc, read-out: ED50

With `CCCN(CCC)[C@@H]1Cc2cccc(O)c2C[C@H]1C` (stereo in doubt; (+)5) [listing 1 of 2 here] the ED50 (Rattus norvegicus [1]) was “inactive” and the ED50 (Rattus norvegicus [2]) was “inactive”.

`CCCN(CCC)[C@@H]1Cc2cccc(O)c2C[C@H]1C` (stereo in doubt; (+)5) [listing 2 of 2 here] gave an ED50 (Rattus norvegicus [3]; dose 5 mg/kg) of 25 µM/kg, an ED50 (Rattus norvegicus [4]) of 25 µmol/kg and a Locomotor activity (Rattus norvegicus [5]) of 55. The Locomotor activity (Rattus norvegicus [6]) was 84.

With `CN1CCc2cccc3c2[C@H]1Cc1ccc(O)c(O)c1-3` [APOMORPHINE] the Locomotor activity (Rattus norvegicus [7]) was 52, the ED50 (Rattus norvegicus [3]; [19]) was 0.041 µmol/kg and the Locomotor activity (Rattus norvegicus [8]) was 277. The Locomotor activity (Rattus norvegicus [9]) was 366 and the ED50 (Rattus norvegicus [10]) was 0.044 µmol/kg.

`CCCN(CCC)[C@@H]1Cc2cccc(O)c2C[C@@H]1C` was tested, and the ED50 (Rattus norvegicus [11]) was “inactive”, the ED50 (Rattus norvegicus [3]; [19]) was 0.005 µmol/kg and the ED50 (Rattus norvegicus [12]) was “inactive”. The Locomotor activity (Rattus norvegicus [13]) was 110, the ED50 (Rattus norvegicus [14]) was “inactive” and the ED50 (Rattus norvegicus [15]) was “inactive”. The ED50 (Rattus norvegicus [10]) was 0.005 µmol/kg, the Locomotor activity (Rattus norvegicus [16]) was 12 and the Locomotor activity (Rattus norvegicus [6]) was 70.

`CCCN(CCC)[C@H]1CCc2c(O)cccc2C1` showed an ED50 (Rattus norvegicus [3]; [19]) of 0.004 µmol/kg, a Locomotor activity (Rattus norvegicus [17]) of 155 and an ED50 (Rattus norvegicus [10]) of 0.004 µmol/kg.

`CCCN(CCC)[C@@H]1Cc2cccc(O)c2C[C@H]1C` (stereo in doubt; (-)5) showed an ED50 (Rattus norvegicus [3]; dose 5 mg/kg) of 3.5 µM/kg, a Locomotor activity (Rattus norvegicus [5]) of 53 and an ED50 (Rattus norvegicus [10]) of 3.1 µmol/kg.

`CCCN(CCC)[C@@H]1CCc2c(O)cccc2C1` gave an ED50 (Rattus norvegicus [3]; [19]) of 0.41 µmol/kg, a Locomotor activity (Rattus norvegicus [18]) of 43 and an ED50 (Rattus norvegicus [10]) of 0.65 µmol/kg.
